Data reported in ChEMBL document CHEMBL1151834, “Bioactive alkaloids from endophytic Aspergillus fumigatus” (J Nat Prod, 2009).
pIC50: −log10 of the molar value. Structures can show the parent of a compound that is named as a salt. The source made the active and inactive calls. The rule behind the calls is not given here.

Legend:
Assay type in all cases: functional, cell-based
PC-12 = test: Induction of neurite outgrowth in rat PC12 cells at 10 uM after 2 days by phase-contrast microscope
Procedure, shortened: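 PC12 cells kept in DMEM with 10% heat-inactivated fetal calf serum, 5% horse serum, penicillin 50 units/mL and streptomycin 50 µg/mL at 37 °C, 5% CO2. Seeded at 1 × 10^4 cells/mL, cultured one day, then medium replaced with fresh medium containing compound. Cultured 2 days; neurite outgrowth observed by phase-contrast microscopy against untreated control.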

MCF7 = test: Cytotoxicity against human MCF7 cells after 48 hrs by MTT assay
Procedure, shortened: (§1)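 Exponential-phase cells plated, allowed 24 h to establish, then exposed to compound dilutions for 48 h. MTT added (0.1 mg/well) for 4 h, supernatant removed, formazan dissolved in DMSO, absorbance read at 570 nm. IC50 taken as concentration giving 50% growth inhibition; mean ± SD of three experiments run in triplicate.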

KB = test: Cytotoxicity against human KB cells after 48 hrs by MTT assay; procedure, shortened: as §1
K562 = test: Cytotoxicity against human K562 cells after 48 hrs by MTT assay; conditions: K562, 48 h; procedure, shortened: as §1

| SMILES | Activity (PC-12) | Activity (MCF7) | Activity (KB) | pIC50 (K562) |
| --- | --- | --- | --- | --- |
| CC/C=C\[C@H](O)[C@H](O)C1=C(C)C(=O)[C@]2(O1)C(=O)N[C@@](OC)(C(=O)c1ccccc1)[C@@H]2O | Active | inactive | inactive |  |
| COc1ccc2c(c1)NC(=O)[C@@]21C[C@H]2C(=O)N3CCC[C@H]3C(=O)N2[C@H]1C=C(C)C | inactive | inactive | inactive |  |
| COc1ccc2c(C[C@@H]3NC(=O)[C@@H]4CCCN4C3=O)c(CC=C(C)C)[nH]c2c1 [TRYPROSTATIN A] | inactive | inactive | inactive | 4.39 |
| COc1ccc2c(c1)NC(=O)[C@@]21C=C2C(=O)N3CCC[C@H]3C(=O)N2[C@H]1C=C(C)C | inactive | inactive | inactive |  |
| C=CC(C)(C)c1[nH]c2cccc3c2c1C[C@@H]1[C@@H]3[C@@H](O)[C@@H](C)CN1C | inactive | inactive | inactive | 4.39 |
| COc1cccc2c1C(=O)c1c(O)c3c(c(O)c1C2=O)C[C@@](O)(C(=O)CO)C[C@@H]3O[C@H]1C[C@H](N)[C@H](O)[C@H](C)O1 [DOXORUBICIN HYDROCHLORIDE] |  |  |  | 5.92 |
| COc1ccc2c3c([nH]c2c1)[C@H](C=C(C)C)N1C(=O)[C@@H]2CCCN2C(=O)[C@@H]1C3 [FUMITREMORGIN] | inactive | inactive | inactive | 4.39 |
| C[C@@H]1N[C@@H]2N(C1=O)c1ccccc1[C@@]21C[C@@H](n2cnc3ccccc3c2=O)C(=O)O1 | inactive | inactive | inactive |  |
| COc1ccc2c3c4n(c2c1)[C@H](C=C(C)C)OOC(C)(C)C[C@@H]4N1C(=O)[C@@H]2CCCN2C(=O)[C@]1(O)[C@H]3O [VERRUCULOGEN] | inactive | inactive | inactive | 4.39 |
| C/C=C\[C@H](O)[C@H](O)C1=C(C)C(=O)[C@]2(O1)C(=O)N[C@@](OC)(C(=O)c1ccccc1)[C@@H]2O |  | inactive | inactive |  |
| CC(C)=C[C@H]1c2[nH]c3ccccc3c2C[C@H]2C(=O)N3CCC[C@H]3C(=O)N21 | inactive | inactive | inactive |  |
| CC(C)=CCc1[nH]c2ccccc2c1C[C@@H]1NC(=O)[C@@H]2CCCN2C1=O [TRYPROSTATIN B] | inactive | inactive | inactive | 4.39 |
| CS[C@]1(CO)C(=O)N2[C@H]3C(=CC=CC3O)C[C@@]2(SC)C(=O)N1C (stereo partly specified) [DIMETHYLGLIOTOXIN] | inactive | inactive | inactive | 4.39 |
| C=CC(C)(C)c1[nH]c2cccc3c2c1C[C@@H]1[C@@H]3C[C@@H](C)CN1C | inactive | inactive | inactive | 5.51 |
